Source: the EternaBench riboswitch data

Test system: MS2 coat protein
Assay: apparent Kd, MS2 coat protein; higher = weaker binding; RNA-MaP array; FMN 200 µM where present
Outline: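 Green signal was scaled to red-channel RNA signal and control-cluster median Fmax, and the apparent Kd was taken as the median of filtered per-cluster binding-curve fits. The binding series used SNAP-549-labelled MS2 coat protein from 0.7 or 1.5 nM, doubling to 3 µM, on designs transcribed by stalled E. coli RNA polymerase on Illumina sequencing-chip clusters. Each series ran without and then with constant ligand in 100 mM Tris-HCl pH 7.5, 80 mM KCl, 4 mM MgCl2, BSA, DTT, yeast tRNA and Tween-20.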

[1] = designed as: OFF switch for flavin mononucleotide, no ligand
[2] = ligand present: flavin mononucleotide, designed as: OFF switch for flavin mononucleotide
[3] = designed as: ON switch for flavin mononucleotide, no ligand
[4] = ligand present: flavin mononucleotide, designed as: ON switch for flavin mononucleotide

Sequence	apparent Kd [1]	apparent Kd [2]	apparent Kd [3]	apparent Kd [4]
AUCAGCUCGUCAGGAUAUACGUCACUGCGUCAGCAGUGUGGUAAGAUGACAUGAGGAUCACCCAUGUAGAAGGGACGAGCUGAU	6.82 nM	15.8 nM	–	–
AUCAGCUCGUCAGGAUAUACGUCAGUGCGUCAGCAGUGUGGUAAGAUCACAUGAGGAUCACCCAUGUAGAAGGGACGAGCUGAU	161 nM	621 nM	–	–
AUCAGCUCGUCAGGAUAUACGUCCCUGCGUCAGCAGUGUGGUAAGAUCACAUGAGGAUCACCCAUGUAGAAGGGACGAGCUGAU	22.9 nM	312 nM	–	–
AUCAGCUCGUCAGGAUAUACGUCUCUGCGUCAGCAGUGUGGUAAGAUCACAUGAGGAUCACCCAUGUAGAAGGGACGAGCUGAU	42.9 nM	691 nM	–	–
AUCAGCUCGUCAGGAUAUAUGUCACUGCUUCGGCAGUGUGGUAAGAUUACAUGAGGAUCACCCAUGUAGAAGGGACGAGCUGAU	6.12 nM	6.9 nM	–	–
AUCAGCUCGUGAGGAUAUACGUCACUGCUUCGGCAGUGUGGUAAGAUCACAUGAGGAUCACCCAUGUAGAAGGCACGAGCUGAU	21.4 nM	471 nM	–	–
AUCAGCUUGACAGGAUAUACAUGACUGCGAAAGCAGUCUAUCUUAAUAACAUGAGGAUCACCCAUGUAGAAGGGUCGAGCUGAU	17.8 nM	27 nM	–	–
AUCAUGCUCAAGAAGGACAUGAGGAUCACCCAUGUAGGAUAUUGGGCGGUCACCUCUAGCUUGUGUGUAUCUGAAUACUCCAGG	–	–	21.1 nM	7.17 nM
AUCAUGUAAGGAUAUCUUACAUGUGACGAAAGUCACAGUUAAGAGAAGGUACAUGAGGAUCACCCAUGUAUAAC	27.4 nM	54.9 nM	–	–
AUCCCGAUAGUAGGAUAUUUCUGCAGUUGUGGUUAGGUCGCCCUACAUGAGGAUCACCCAUGUAGAGAGAAGGACUGUGGUUAA	5.52 nM	6.7 nM	–	–
AUCCGACAUGAGGAUCACCCAUGUCAGGAUAUGGACUGACACCGAAAGAGUGGAGGAACCAGAAGGGACUGGGC	27.7 nM	46.5 nM	–	–
AUCCGACAUGAGGAUCACCCAUGUCAGGAUAUGGACUGACACCGAAAGGAUGGAGGAACCAGAAGGGACUGGGC	32.5 nM	47.8 nM	–	–
AUCGGUCCGUAGAAGGGUGACAUGAGGAUCACCCAUGUGCCGUGUGCAUUUAUGCAUCCACGGCCACAGGAUAUACGGAGUUGA	–	–	34.9 nM	25.4 nM
AUCGGUCCGUAGAAGGGUGACAUGAGGAUCACCCAUGUGCCGUGUGCAUUUAUGCCUCCACGGCCACAGGAUAUACGGAGUUGA	–	–	80.1 nM	39.1 nM
AUCUAGUCAGGAUAUACGAACCGAUGAAUCGGACGGAACGAACAUGAGGAUCACCCAUGUAGAAGGGACACUCA	162 nM	163 nM	–	–
AUCUCAGGACGAGGAUAUCAAUACAUGAGGAUCACCCAUGUAUGAUUACUGUGAUCCUCUAAGGCUGAGAAGGCGUCCCAAUUA	20.4 nM	8.37 nM	–	–
AUCUUGUCAGGAUAUCUGACAAGUGACGAAAGUCACAGUUCAGAGAAGGUACAUGAGGAUCACCCAUGUAGAAC	19.4 nM	19.2 nM	–	–
AUCUUUAACAUAGGAUAUAGUAUGAAGGUUUAUUUAGAAGGAUGUCACAUGAGGAUCACCCAUGUAUUAGGAUUACCCAUGUAU	30.1 nM	23.1 nM	–	–
AUCUUUAAGAUAGGAUAUAGUAUGAUGGUUUAAUUAGAAGGAUCUCACAUGAGGAUCACCCAUGUAAUAGGAUUACCCAUGUAU	46.1 nM	31.7 nM	–	–
AUGAAAGUAACACAGGAUAUCGAGGAUACAACAUGAGGAUCACCCAUGUACAUACGAACGUAUAACGAGAAGGGUGGAUGAUCUUC	–	–	244 nM	639 nM
AUGACAGGCAGAGCGCAACGGCGUACAUGAGGAUCACCCAUGUAGGAUAUGCUACACAAAGUGUAGCAGAAGGACAUGCGACGC	23.4 nM	42.2 nM	–	–
AUGAGAGCAGGAUAUGCAGGUGUGCCGGAAGAAAGAAGAGGACAUGAGGAUCACCCAUGUAGAAGGGCUAACCC	41.1 nM	19.8 nM	–	–
AUGAGGUCAGGAUAUGCAUGGCGGGACUUGCGUCGUGGCGUGCAGAAGGGACAUGAGGAUCACCCAUGUGGACC	36.4 nM	39.5 nM	–	–
AUGAGGUCAGGAUAUGCAUGGCGGGACUUGCGUCGUGGCGUGGAGAAGGGACAUGAGGAUCACCCAUGUGGAGU	91.4 nM	50.5 nM	–	–
AUGAGUAAAGCAGGAUAUCUAUUGUCUCUGAAACAUGAGGAUCACCCAUGUAGAGAAGGGCUAAGUCUUACUCUUCGGAGUUGA	9.98 nM	10.3 nM	–	–
AUGAGUAAAGCAGGAUAUCUAUUGUCUCUGUAACAUGAGGAUCACCCAUGUAGAGAAGGGCUUAGUCAUACACUUCGAAGUUGA	9.13 nM	10.1 nM	–	–
AUGAUUAUACAAGGAUAUCAAUUGUAUACAAGUCUUACAUGAGGAUCACCCAUGUUAAAUUUUUUUGAGAAGGUGUGUUGUCAG	–	–	35.6 nM	30.6 nM
AUGCAGCCACCACAGGAUAUACGUGGAUCGACAUGAGGAUCACCCAUGUAUAUCCUAAUAAUUGCGUAGAAGGGUGGUCGGCUGG	–	–	555 nM	81.8 nM

Sequence	apparent Kd [1]	apparent Kd [2]	apparent Kd [3]	apparent Kd [4]
AUGCCCUGAGGAUAUCUCAUCCCGCACAUGAGGAUCACCCAUGUUCUUCUCCGGGUUCCGAGAGAAGGCAGGCCUA	157 nM	81.9 nM	–	–
AUGCCUAAUGAGAAGGUGUAUAUAAAUUAUAUACAAGGAUAUCGGUCAAGCAUGAAAACAUGAGGAUCACCCAUGUUAAGGCAU	–	–	7.57 nM	6.36 nM
AUGCUAUAUGUAGGAUAUUCAAAGAAAGAGAAUGAAGAAGGACAUGAGGAUCACCCAUGUAAAAUGUAGAUAGAUAUCAUACAU	18 nM	14 nM	–	–
AUGCUUCACACAGGAUAUACAUGAGGAUCACCCAUGUGUCCAAAGUAGCUGACACGAGCUACGCGGUAGAAGGGUGUGAAGCAU	17.3 nM	54.3 nM	–	–
AUGCUUCACACAGGAUAUACAUGAGGAUCACCCAUGUGUCCUACGUAGCUGACACGAGCUACGCGGUAGAAGGGUGUGAAGCAU	18.6 nM	93.7 nM	–	–
AUGCUUCACACAGGAUAUACAUGAGGAUCACCCAUGUGUCCUCCGUAGCUGACACCAGCUACGCUGUAGAAGGGUGUGAAGCAU	261 nM	201 nM	–	–
AUGCUUUAUGUAGGAUAUUCAAACGGUAAGAAUGGAGAAGGACAUGAGGAUCACCCAUGUAAAAUAUUAUUAGAUAUCAUACAU	22.1 nM	19.4 nM	–	–
AUGCUUUGUGUAGGAUAUGCAUACGGUACGUAUGCAGAAGGACAUGAGGAUCACCCAUGUAUAUUAUUAUUACAUAUCAUACAU	35.3 nM	229 nM	–	–
AUGGACGCAGGAUAUACAUGAGGAUCACCCAUGUUAGGGUUAAGAGAAGGAAGGGAGAGUAGAAGGGCGAGAGU	118 nM	89.3 nM	–	–
AUGGGCUAGGAGAAGGGCUAGAGUGUGAUAUAUUUGCCCGCGAGCACAUGAGGAUCACCCAUGUAGCAGGAUAUCCAAGCCGGU	7.43 nM	18 nM	–	–
AUGGUGGUAGGAUAUACAACUACUUGAUCGCGUUUCAUGGAACAUGAGGAUCACCCAUGUAGAAGGGCCCGAGG	794 nM	552 nM	–	–
AUGGUUGUCGUAGGAUAUGUAGGAUAUUCCUACAUGAGGAUCACCCAUGUUCGCAUGGAAGAAGGACAGAAGGACGAUGACCAG	–	–	1020 nM	9.57 nM
AUGUGACAUGAGGAUCACCCAUGUAAGGAUAUAUGACUAAGGACUUCCUUGGUAGCGCGUAGAAGGUACGUGAA	19.6 nM	20 nM	–	–
AUGUGGUUCCCGGCCGUCGUGUACGAGGAUAUCCUCGAACAUGAGGAUCACCCAUGUAACGUUGUGGAGAAGGCGUACGCUCGG	–	–	31.3 nM	5.48 nM
AUUAAACAUGAGGAUCACCCAUGUCAACAAAGUCGAGGAUAUGGGCAAUUAAAAUAAGAACCAGAAGGCGAAUAAU	–	–	340 nM	35.4 nM
AUUAAACAUGAGGAUCACCCAUGUCAACAAAGUCGAGGAUAUGGGCAUAUUAUCUUAUUUCCAGAAGGCGAAUAAU	–	–	121 nM	33.9 nM
AUUAAGCAGCAGGAUAUAAUUAUCUGAAGGUGGUUAGAAGGGCUGACAUGAGGAUCACCCAUGUGCUCUUCGUG	16.2 nM	32.2 nM	–	–
AUUACAUGAGGAUCACCCAUGUACAGCACGUUUCAAAACAGUGAGGAUAUACGAAAUGUAGGAACGUAGAAGGCACUGGGUGCA	–	–	98.3 nM	34.2 nM
AUUAGUAUCUAGGAUAUCUAGUACAUAGUAUCUAGAGAAGGAGAUACAUGAGGAUCACCCAUGUUCUGUGUUCU	27.2 nM	64.5 nM	–	–
AUUAUACAUGAGGAUCACCCAUGUAAUUAAUUAAUUAAGAUCUAGGAUAUCAGCUCGAAUAGAGCUGAGAAGGAGAUCACAUGU	–	–	31.7 nM	18 nM
AUUAUAUAGACAGGAUAUUGAUUAUUAUUUUAACAUGAGGAUCACCCAUGUAGCCUUAUGUAUAGCAAGAAGGGUCAUUUAUUA	135 nM	206 nM	–	–
AUUAUGUUAGGAUAUGCUUAUGGUGGAUAGUCCGAUAUGAUGCAGAAGGGACAUGAGGAUCACCCAUGUACUGA	27.3 nM	29.5 nM	–	–
AUUCAGCGAGGAUAUACAGGUUCUGGGUGAGGCUCGGCGAGACAUGAGGAUCACCCAUGUAGAAGGUGCUAGCC	341 nM	284 nM	–	–
AUUGCUAGCGCAGGAUAUGAUGCGAAAAUUGCGUCAGAAGGGUGUAAUCUCUCAUUGCGGGAGGACAUGAGGAUCACCCAUGUC	–	–	142 nM	87 nM
AUUGUAGUUGUGAGGAUAUCGUAGAUUUAUUGAAACGAGAAGGCACAUGAGGAUCACCCAUGUAAGUUGUAGGU	71.2 nM	267 nM	–	–
AUUGUUAAGUUAGGAUAUAGUAAAAUAAUUUAAUUAGAAGGAGCUCACAUGAGGAUCACCCAUGUAAGAGGAUCACCCAUGUAU	23.5 nM	18.9 nM	–	–
AUUUAAUUUAGCGAGAUCACAUGAGGAUCACCCAUGUAUAUAUAGGAUAUCAGCUCGUUUAGAGCUGAGAAGGAUAUAUACCGC	89.8 nM	147 nM	–	–
